{
  "source": "ChEMBL document CHEMBL3286113",
  "about": "“New potent antibacterial oxazolidinone (MRX-I) with an improved class safety profile” (J Med Chem, 2014)",
  "key": {"[1]": {"experiment": "Elimination half life in human at 900 mg, po administered as single dose at 30 mins post fat meal", "type": "ADME, organism-based", "settings": "in vivo, read-out: beta t1/2 (converted); call rule not given here", "outline": "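Crossover study in 12 subjects (six of each sex). Each got a single oral 900 mg dose either fasted or 30 min after a fat-containing meal.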"}, "Mus musculus": {"tested_on": "Mus musculus", "experiment": "Dose normalized Cmax in po dosed mouse", "type": "ADME, organism-based", "settings": "in vivo"}, "Cytochrome P450 2C19": {"biological_target": "Cytochrome P450 2C19 (Homo sapiens, UniProt P33261)", "sequence (P33261 whole entry)": "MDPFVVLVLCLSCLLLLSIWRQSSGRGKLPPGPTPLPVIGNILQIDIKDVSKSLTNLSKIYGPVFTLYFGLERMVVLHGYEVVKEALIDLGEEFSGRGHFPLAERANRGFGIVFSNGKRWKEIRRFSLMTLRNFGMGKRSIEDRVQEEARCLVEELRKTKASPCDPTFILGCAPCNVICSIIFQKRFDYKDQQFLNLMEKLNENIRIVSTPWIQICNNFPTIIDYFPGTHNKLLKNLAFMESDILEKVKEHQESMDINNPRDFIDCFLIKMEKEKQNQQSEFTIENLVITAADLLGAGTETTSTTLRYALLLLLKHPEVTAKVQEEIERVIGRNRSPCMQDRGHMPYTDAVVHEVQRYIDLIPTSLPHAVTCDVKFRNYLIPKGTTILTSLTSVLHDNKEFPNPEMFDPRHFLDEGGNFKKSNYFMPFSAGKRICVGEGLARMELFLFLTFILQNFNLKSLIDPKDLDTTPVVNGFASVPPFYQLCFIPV", "experiment": "Inhibition of CYP2C19 (unknown origin) at 1 to 200 uM", "type": "ADME"}, "Rattus norvegicus [2]": {"tested_on": "Rattus norvegicus", "experiment": "Toxicity in female rat assessed as effect on hematocrit level at 20 mg/kg/day, po bid administered for 4 weeks (reference value: 39.08%)", "type": "organism-based", "set-up": "route oral", "settings": "in vivo, 672 h"}, "Homo sapiens [3]": {"tested_on": "Homo sapiens", "experiment": "Toxicity in fasted human at 50 to 1800 mg, po", "type": "organism-based", "settings": "in vivo", "outline": "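Randomized, double-blind, placebo-controlled single ascending dose study in healthy Chinese subjects under fasting conditions. Eight groups received single oral doses of 50, 100, 200, 400, 800, 1200, 1600 or 1800 mg, with tolerability assessed.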"}, "[4]": {"experiment": "AUC (0 to t) in male rat at 15 mg/kg, po", "type": "ADME, organism-based", "set-up": "dose 15 mg/kg, route oral", "settings": "plasma", "outline": "(§1)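 Rat PK by gender, with single oral doses of 5, 15 and 45 mg/kg and an iv dose of 5 mg/kg. Tmax, Cmax, T1/2 and AUC0−t were reported per gender.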"}, "Homo sapiens [5]": {"tested_on": "Homo sapiens", "experiment": "Toxicity in human assessed as change in platelet count at 600 to 800 mg, po administered as single dose with meal on day 1 and day 15 followed by bid with meal on day 2 to day 14 measured during compound treatment", "type": "organism-based", "settings": "in vivo"}, "Staphylococcus aureus [6]": {"tested_on": "Staphylococcus aureus", "experiment": "Antibacterial activity against methicillin-sensitive Staphylococcus aureus", "type": "functional"}, "Staphylococcus aureus [7]": {"tested_on": "Staphylococcus aureus", "experiment": "Antibacterial activity against methicillin-resistant Staphylococcus aureus isolate 0605 in mouse thigh infection model assessed as reduction of log10 CFU per thigh at 20 mg/kg, po", "type": "functional"}, "Rattus norvegicus [8]": {"tested_on": "Rattus norvegicus", "experiment": "Toxicity in female rat assessed as effect on neutrophil count at 20 mg/kg/day, po bid administered for 4 weeks (reference value: 22.4%)", "type": "organism-based", "set-up": "route oral", "settings": "in vivo, 672 h"}, "Enterococcus faecalis": {"tested_on": "Enterococcus faecalis", "experiment": "Antibacterial activity against vancomycin-sensitive/high-level gentamycin-resistant Enterococcus faecalis isolate HH22 in po dosed mouse systemic infection model", "type": "functional", "settings": "EnGen0297, po"}, "[9]": {"experiment": "Clastogenicity in CHL cells assessed as induction of structural chromosomal aberration at 25 to 200 ug/mL measured over 24 hrs in presence of metabolic activation", "type": "toxicity, cell-based, Cricetulus griseus", "settings": "chinese hamster", "outline": "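Chinese hamster lung cells scored for structural chromosome aberrations with or without metabolic activation. Exposure was 50–400 μg/mL over 6 h, or 25–200 μg/mL over 24 h.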"}, "[10]": {"experiment": "Cmax in human at 600 mg, po administered as single dose with meal measured on day 1", "type": "ADME, organism-based", "set-up": "dose 600 mg, route oral", "settings": "in vivo", "outline": "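Randomized, double-blind, placebo-controlled multiple-dose study in 32 healthy subjects, half male and half female. Each dose was taken with a meal, at 600 or 800 mg, 28 doses over 15 days. A single dose on days 1 and 15 gave full PK; BID (Q12h) dosing ran on days 2–14.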"}, "Rattus norvegicus [11]": {"tested_on": "Rattus norvegicus", "experiment": "Toxicity in female rat assessed as effect on neutrophil count at 100 mg/kg/day, po bid administered for 4 weeks (reference value: 22.4%)", "type": "organism-based", "set-up": "route oral", "settings": "in vivo, 672 h"}, "Streptococcus pneumoniae": {"tested_on": "Streptococcus pneumoniae", "experiment": "Bactericidal activity against penicillin-resistant Streptococcus pneumoniae", "type": "functional"}, "[12]": {"experiment": "AUC (0 to infinity) in fasted human at 900 mg, po administered as single dose", "type": "ADME, organism-based", "set-up": "dose 900 mg, route oral, time infinity", "settings": "plasma", "outline": "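Single-dose, three-period Latin-square crossover in 12 healthy volunteers (6 of each gender). Each received single oral 300, 600 and 900 mg doses under fasting conditions, with a 1-week washout between doses. PK parameters, including AUC0−inf, came from a noncompartmental model.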"}, "[13]": {"tested_on": "Staphylococcus haemolyticus", "experiment": "Antibacterial activity against Staphylococcus haemolyticus", "type": "functional"}, "L5178Y": {"tested_on": "L5178Y", "experiment": "Mutagenicity in mouse tk +/- L5178Y cells assessed as increase in gene mutation frequency at 62.5 to 1000 ug/mL in presence of S9 fraction"}, "Staphylococcus aureus [14]": {"tested_on": "Staphylococcus aureus", "experiment": "Antibacterial activity against methicillin-sensitive Staphylococcus aureus isolate 15 in po dosed mouse systemic infection model", "type": "functional", "settings": "isolate 15, po"}, "[15]": {"tested_on": "Streptococcus dysgalactiae subsp. equisimilis", "experiment": "Antibacterial activity against Streptococcus equisimilis", "type": "functional"}, "[16]": {"experiment": "Oral bioavailability in rat", "type": "ADME, organism-based", "settings": "in vivo"}, "[17]": {"experiment": "AUC (0 to t) in male rat at 45 mg/kg, po", "type": "ADME, organism-based", "set-up": "dose 45 mg/kg, route oral", "settings": "plasma", "outline": "as §1"}},
  "data": [
    {"molecule": "O=C1C=CN(c2c(F)cc(N3C[C@H](CNc4ccon4)OC3=O)c(F)c2F)CC1", "note": "[CONTEZOLID]", "values": [
      {"measurement": "half-life", "setting": "[1]", "result": 162, "unit": "min"},
      {"measurement": "Cmax/dose", "setting": "Mus musculus", "result": "524 ng/mL/(mg/kg)"},
      {"measurement": "inhibition (INH)", "setting": "Cytochrome P450 2C19", "result": "Not Active"},
      {"measurement": "Activity", "setting": "Rattus norvegicus [2]", "result": 37.16, "unit": "%"},
      {"measurement": "Activity", "setting": "Homo sapiens [3]", "result": "Non-toxic"},
      {"measurement": "AUC(0-t)", "setting": "[4]", "result": 34300, "unit": "ng·h/mL"},
      {"measurement": "Activity", "setting": "Homo sapiens [5]", "result": "Non-toxic"},
      {"measurement": "MIC", "setting": "Staphylococcus aureus [6]", "result": 0.5, "unit": "µg/mL"},
      {"measurement": "MIC50", "setting": "Staphylococcus aureus [6]", "result": 0.5, "unit": "µg/mL"},
      {"measurement": "MIC90", "setting": "Staphylococcus aureus [6]", "result": 0.5, "unit": "µg/mL"},
      {"measurement": "deltalog10CFU", "setting": "Staphylococcus aureus [7]", "result": 3.6},
      {"measurement": "Activity", "setting": "Rattus norvegicus [8]", "result": 15.4, "unit": "%"},
      {"measurement": "ED50", "setting": "Enterococcus faecalis", "result": 7.4, "unit": "mg/kg"},
      {"measurement": "Activity", "setting": "[9]", "result": "Non-toxic"},
      {"measurement": "Cmax", "setting": "[10]", "result": 20300, "unit": "ng/mL"},
      {"measurement": "Activity", "setting": "Rattus norvegicus [11]", "result": 18.4, "unit": "%"},
      {"measurement": "MIC50", "setting": "Streptococcus pneumoniae", "result": 0.5, "unit": "µg/mL"},
      {"measurement": "MIC90", "setting": "Streptococcus pneumoniae", "result": 0.5, "unit": "µg/mL"},
      {"measurement": "AUC(0-inf)", "setting": "[12]", "result": 59200, "unit": "ng·h/mL"},
      {"measurement": "MIC50", "setting": "[13]", "result": 0.5, "unit": "µg/mL"},
      {"measurement": "MIC90", "setting": "[13]", "result": 0.5, "unit": "µg/mL"},
      {"measurement": "Activity", "setting": "L5178Y", "result": "Non-toxic"},
      {"measurement": "ED50", "setting": "Staphylococcus aureus [14]", "result": 5.7, "unit": "mg/kg"},
      {"measurement": "MIC", "setting": "[15]", "result": 1, "unit": "µg/mL"},
      {"measurement": "MIC50", "setting": "[15]", "result": 1, "unit": "µg/mL"},
      {"measurement": "MIC90", "setting": "[15]", "result": 1, "unit": "µg/mL"},
      {"measurement": "bioavailability", "setting": "[16]", "result": 109, "unit": "%"},
      {"measurement": "AUC(0-t)", "setting": "[17]", "result": 93800, "unit": "ng·h/mL"}
    ]}
  ]
}
